This note sets out measurements from publication PMC2709489 (Nature biotechnology, 2009).

Test [1] addresses mouse brain serine hydrolases (Homo sapiens, UniProt O75884). Type of test: biochemical.
Test [2] concerns the target T1, RBBP9 (Homo sapiens, UniProt O75884). Type of test: biochemical.
The test system of test [3] is endogenous GSTO1 and other SE-rhodamine targets. Type of test: biochemical, human.
In test [4] the target is T1, RBBP9. In words: Gel-based competitive ABPP of RBBP9 with varying Pluronic F-127. Format: biochemical. The note with it: compound 5 at 10 and 20 µM, emetine 20 µM; 400 nM RBBP9.
In test [5] the target is T2, GSTO1 (Homo sapiens, UniProt P78417).
T2 sequence (P78417 1-241): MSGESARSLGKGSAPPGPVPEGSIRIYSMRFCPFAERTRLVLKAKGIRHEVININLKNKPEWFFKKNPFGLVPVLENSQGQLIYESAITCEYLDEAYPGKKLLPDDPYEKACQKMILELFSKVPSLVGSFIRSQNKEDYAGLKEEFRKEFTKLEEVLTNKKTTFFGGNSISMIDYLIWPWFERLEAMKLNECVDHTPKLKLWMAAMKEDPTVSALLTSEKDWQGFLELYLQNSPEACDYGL
Format: biochemical.

Test [6] has as its target T1, RBBP9. The test is described as follows: Reversibility of RBBP9 inhibition by gel filtration. Type of test: biochemical. The settings on record: emetine 500 μM or compound 2 50 μM, 30 min, then Sephadex G-25M.
In test [7] the target is T2, GSTO1. In words: Reversibility of GSTO1 inhibition by gel filtration. Type of test: biochemical. The settings on record: 6 and 9 at 280 μM, 7 and 8 at 28 μM, 30 min, then Sephadex G-25M. In short, it runs like this:
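Recombinant GSTO1 (2 μM) was incubated 30 min with DMSO or test compound, then split. One portion was labeled directly with SE-rhodamine. The other was passed over a Sephadex G-25M gel-filtration column before SE-rhodamine labeling. Both were resolved by SDS-PAGE with in-gel fluorescence read-out.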
(In general: SEC sorts molecules by how far they enter the pores of the column.)

Molecules are shown by their SMILES. Where two headings read alike, the source gives them in different places.

T1 sequence (O75884 whole entry): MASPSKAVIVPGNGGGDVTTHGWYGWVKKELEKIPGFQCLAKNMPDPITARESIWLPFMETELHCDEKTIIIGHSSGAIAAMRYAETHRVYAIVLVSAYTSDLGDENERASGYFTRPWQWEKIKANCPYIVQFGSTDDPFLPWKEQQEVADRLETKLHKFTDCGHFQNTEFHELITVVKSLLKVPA
Chain of mouse brain serine hydrolases (O75884 whole entry): as above

With `CC[C@H]1CN2CCc3cc(OC)c(OC)cc3[C@@H]2C[C@@H]1C[C@H]1NCCc2cc(O)c(OC)cc21` [1a, Cephaeline], in test [1], the “inhibition of RBBP9 by emetine analogues (competitive ABPP)” value is “inhibited RBBP9, albeit with reduced potency relative to emetine”.

In the case of `CCC1=C(C[C@H]2NCCc3cc(OC)c(OC)cc32)C[C@H]2c3cc(OC)c(OC)cc3CCN2C1` [1b, Dehydroemetine], the “inhibition of RBBP9” value against RBBP9 [2] was “failed to inhibit RBBP9”.

As for `CC[C@H]1CN2CCc3cc(OC)c(OC)cc3[C@@H]2C[C@@H]1C[C@H]1NCCc2c1[nH]c1ccc(O)cc21` [1c, Tubulosine], in test [1], the “inhibition of RBBP9 by emetine analogues (competitive ABPP)” value was “inhibited RBBP9, albeit with reduced potency relative to emetine”.

Turning to `CC[C@H]1CN2CCc3cc(OC)c(OC)cc3[C@@H]2C[C@@H]1C[C@H]1NCCc2cc(OC)c(OC)cc21` [Compound 1, Emetine], in test [3] (20 μM), the “effect on other SE-rhodamine targets in MDA-MB-231 proteome” value was “did not inhibit the labeling of GSTO1 or any of the other SE-rhodamine targets” and the “inhibition of GSTO1 in MDA-MB-231 proteome” value (shortened to “inhibition of GSTO1”) is given as “did not inhibit the labeling of GSTO1”. On RBBP9 [4], the “effect of Pluronic F-127 on inhibitory activity” value is recorded as “did not diminish the inhibitory activity”. Further, the “block of probe labeling of GSTO1 (FluoPol)” value at GSTO1 [5] is “did not block probe labeling of GSTO1”. The “reversibility of RBBP9 inhibition” value at RBBP9 [6] is recorded as “reversible”.

`COc1ccc2[nH]c([S+]([O-])Cc3ncc(C)c(OC)c3C)nc2c1` (stereo not drawn) [Compound 6, omeprazole]: the “inhibition of GSTO1” value is “lost” in test [3] (1 μM) and “considerably less potent” in test [3] (20 μM). The “reversibility of GSTO1 inhibition” value on GSTO1 [7] is given as “reversible”.

Regarding `CO[C@H]1/C=C/O[C@@]2(C)Oc3c(C)c(O)c4c(O)c(c(/C=N/N5CCN(C)CC5)c(O)c4c3C2=O)NC(=O)/C(C)=C\C=C\[C@H](C)[C@H](O)[C@@H](C)[C@@H](O)[C@@H](C)[C@H](OC(C)=O)[C@@H]1C` [Compound 9, rifampicin], the “inhibition of GSTO1” value in test [3] (1 μM) is “lost”; in test [3] (20 μM), “considerably less potent”. On GSTO1 [7], the “reversibility of GSTO1 inhibition” value is given as “reversible”.

`N[C@@H](CCC(=O)N[C@@H](CS)C(=O)NCC(=O)O)C(=O)O` [glutathione]: the “block of probe labeling of GSTO1 (FluoPol)” value at GSTO1 [5] is recorded as “No labeling”.
